# Where “and” joins values, the source holds several entries; their conditions need not be identical. Identical values can stand only once.
# Test system: U2OS
# Assay: Multiplex assay against U2OS
# Assay type: toxicity, cell-based
# Details: human
# Method in brief: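 Per cents of healthy-nucleus cells form the tubulin, mitochondrial-mass and membrane-permeability phenotype values. Live cells were stained at seeding with Hoechst33342, BioTracker Green Microtubule Cytoskeleton Dye, MitoTracker Red and Annexin V Alexa Fluor 680. After compound addition they were imaged on a CQ1 microscope at 37°C and 5% CO2, and CellPathfinder machine-learning gating split them into Hoechst high-intensity objects or normal cells, normal cells into healthy, pyknosed or fragmented nuclei, and pyknosed cells into mitotic or apoptotic.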
# [1] = 12 h, 1 µM, compound concentration 1 uM, replicate 1
# [2] = 12 h, 1 µM, compound concentration 1 uM, replicate 2
# [3] = 12 h, 10 µM, compound concentration 10 uM, replicate 1
# [4] = 12 h, 10 µM, compound concentration 10 uM, replicate 2
# [5] = 24 h, 1 µM, compound concentration 1 uM, replicate 1
# [6] = 24 h, 1 µM, compound concentration 1 uM, replicate 2
# [7] = 24 h, 10 µM, compound concentration 10 uM, replicate 1
# [8] = 24 h, 10 µM, compound concentration 10 uM, replicate 2
# [9] = 48 h, 1 µM, compound concentration 1 uM, replicate 1
# [10] = 48 h, 1 µM, compound concentration 1 uM, replicate 2
# [11] = 48 h, 10 µM, compound concentration 10 uM, replicate 1
# [12] = 48 h, 10 µM, compound concentration 10 uM, replicate 2
structure (smiles),measurement,setting,value
C[C@@H](Oc1cc(-n2cnc3ccc(CN4CCN(C)CC4)cc32)sc1C(N)=O)c1ccccc1C(F)(F)F [GSK-461364],Population Apoptotic (%),[1],55%
same,Population Fragmented Nuclei (%),[1],13%
same,Population Healthy Nuclei (%),[1],70%
same,Population Hoechst High Intensity Objects (%),[1],7%
same,Population Membrane Permeable-Phenotype (%),[1],7%
same,Population Mitochondria Different-Phenotype (%),[1],60%
same,Population Mitotic Cells (%),[1],45%
same,Population Normal (%),[1],92%
same,Population Pyknosed Nuclei (%),[1],15%
same,Population Tubulin-Different-Phenotype (%),[1],84%
same,Total Cell Count,[1],153
same,Population Apoptotic (%),[2],12%
same,Population Fragmented Nuclei (%),[2],12%
same,Population Healthy Nuclei (%),[2],71%
same,Population Hoechst High Intensity Objects (%),[2],4%
same,Population Membrane Permeable-Phenotype (%),[2],12%
same,Population Mitochondria Different-Phenotype (%),[2],35%
same,Population Mitotic Cells (%),[2],87%
same,Population Normal (%),[2],95%
same,Population Pyknosed Nuclei (%),[2],16%
same,Population Tubulin-Different-Phenotype (%),[2],30%
same,Population Apoptotic (%),[3],58%
same,Population Fragmented Nuclei (%),[3],14%
same,Population Healthy Nuclei (%),[3],40%
same,Population Hoechst High Intensity Objects (%),[3],9%
same,Population Membrane Permeable-Phenotype (%),[3],81%
same,Population Mitochondria Different-Phenotype (%),[3],100%
same,Population Mitotic Cells (%),[3],41%
same,Population Normal (%),[3],90%
same,Population Pyknosed Nuclei (%),[3],44%
same,Population Tubulin-Different-Phenotype (%),[3],100%
same,Total Cell Count,[3],137
same,Population Apoptotic (%),[4],40%
same,Population Fragmented Nuclei (%),[4],13%
same,Population Healthy Nuclei (%),[4],55%
same,Population Membrane Permeable-Phenotype (%),[4],71%
same,Population Mitotic Cells (%),[4],59%
same,Population Pyknosed Nuclei (%),[4],31%
same,Population Apoptotic (%),[5],78%
same,Population Fragmented Nuclei (%),[5],16%
same,Population Healthy Nuclei (%),[5],65%
same,Population Hoechst High Intensity Objects (%),[5],6%
same,Population Membrane Permeable-Phenotype (%),[5],8%
same,Population Mitochondria Different-Phenotype (%),[5],65%
same,Population Mitotic Cells (%),[5],21%
same,Population Normal (%),[5],93%
same,Population Pyknosed Nuclei (%),[5],17%
same,Population Tubulin-Different-Phenotype (%),[5],91%
same,Population Apoptotic (%),[6],50%
same,Population Fragmented Nuclei (%),[6],14%
same,Population Healthy Nuclei (%),[6],68%
same,Population Hoechst High Intensity Objects (%),[6],4%
same,Population Membrane Permeable-Phenotype (%),[6],18%
same,Population Mitochondria Different-Phenotype (%),[6],35%
same,Population Mitotic Cells (%),[6],50%
same,Population Normal (%),[6],95%
same,Population Tubulin-Different-Phenotype (%),[6],28%
same,Population Apoptotic (%),[7],90%
same,Population Fragmented Nuclei (%),[7],23%
same,Population Healthy Nuclei (%),[7],21%
same,Population Hoechst High Intensity Objects (%),[7],8%
same,Population Membrane Permeable-Phenotype (%),[7],92%
same,Population Mitochondria Different-Phenotype (%),[7],100%
same,Population Mitotic Cells (%),[7],9%
same,Population Normal (%),[7],91%
same,Population Pyknosed Nuclei (%),[7],54%
same,Population Tubulin-Different-Phenotype (%),[7],100%
same,Total Cell Count,[7],138
same,Population Apoptotic (%),[8],82%
same,Population Fragmented Nuclei (%),[8],10%
same,Population Healthy Nuclei (%),[8],47%
same,Population Hoechst High Intensity Objects (%),[8],6%
same,Population Membrane Permeable-Phenotype (%),[8],90%
same,Population Mitotic Cells (%),[8],17%
same,Population Normal (%),[8],93%
same,Population Pyknosed Nuclei (%),[8],41%
same,Population Apoptotic (%),[9],71%
same,Population Fragmented Nuclei (%),[9],22%
same,Population Healthy Nuclei (%),[9],51%
same,Population Hoechst High Intensity Objects (%),[9],10%
same,Population Membrane Permeable-Phenotype (%),[9],18%
same,Population Mitochondria Different-Phenotype (%),[9],57%
same,Population Mitotic Cells (%),[9],28%
same,Population Normal (%),[9],89%
same,Population Pyknosed Nuclei (%),[9],25%
same,Population Tubulin-Different-Phenotype (%),[9],85%
same,Total Cell Count,[9],246
same,Population Apoptotic (%),[10],47%
same,Population Fragmented Nuclei (%),[10],10%
same,Population Healthy Nuclei (%),[10],68%
same,Population Hoechst High Intensity Objects (%),[10],5%
same,Population Membrane Permeable-Phenotype (%),[10],27%
same,Population Mitochondria Different-Phenotype (%),[10],25%
same,Population Mitotic Cells (%),[10],52%
same,Population Normal (%),[10],94%
same,Population Pyknosed Nuclei (%),[10],20%
same,Population Tubulin-Different-Phenotype (%),[10],30%
same,Total Cell Count,[10],128
same,Population Apoptotic (%),[11],98%
same,Population Fragmented Nuclei (%),[11],27%
same,Population Healthy Nuclei (%),[11],14%
same,Population Hoechst High Intensity Objects (%),[11],11%
same,Population Membrane Permeable-Phenotype (%),[11],100%
same,Population Mitochondria Different-Phenotype (%),[11],94%
same,Population Mitotic Cells (%),[11],1%
same,Population Normal (%),[11],88%
same,Population Pyknosed Nuclei (%),[11],58%
same,Population Tubulin-Different-Phenotype (%),[11],100%
same,Total Cell Count,[11],138
same,Population Apoptotic (%),[12],82%
same,Population Fragmented Nuclei (%),[12],20%
same,Population Healthy Nuclei (%),[12],43%
same,Population Hoechst High Intensity Objects (%),[12],8%
same,Population Membrane Permeable-Phenotype (%),[12],97%
same,Population Mitochondria Different-Phenotype (%),[12],100%
same,Population Mitotic Cells (%),[12],17%
same,Population Normal (%),[12],91%
same,Population Pyknosed Nuclei (%),[12],36%
same,Total Cell Count,[12],108
CC[C@@]1(O)C(=O)OCc2c1cc1n(c2=O)Cc2cc3ccccc3nc2-1 [CAMPTOTHECIN],Population Healthy Nuclei (%),[1],34% and 42% and 78%
same,Population Membrane Permeable-Phenotype (%),[1],11% and 13% and 14%
same,Population Mitochondria Different-Phenotype (%),[1],25% and 31% and 35%
same,Population Normal (%),[1],48% and 90%
same,Population Pyknosed Nuclei (%),[1],13% and 7%
same,Population Tubulin-Different-Phenotype (%),[1],20% and 33%
same,Population Apoptotic (%),[2],22% and 36% and 16%
same,Population Fragmented Nuclei (%),[2],62% and 59% and 26%
same,Population Healthy Nuclei (%),[2],25% and 24% and 65%
same,Population Hoechst High Intensity Objects (%),[2],62% and 50% and 28%
same,Population Membrane Permeable-Phenotype (%),[2],10% and 9%
same,Population Mitochondria Different-Phenotype (%),[2],45% and 38% and 22%
same,Population Mitotic Cells (%),[2],77% and 64% and 83%
same,Population Normal (%),[2],37% and 49% and 71%
same,Population Pyknosed Nuclei (%),[2],12% and 15%
same,Population Apoptotic (%),[3],47%
same,Population Fragmented Nuclei (%),[3],13%
same,Population Healthy Nuclei (%),[3],74%
same,Population Hoechst High Intensity Objects (%),[3],6%
same,Population Membrane Permeable-Phenotype (%),[3],16%
same,Population Mitochondria Different-Phenotype (%),[3],24%
same,Population Mitotic Cells (%),[3],52%
same,Population Normal (%),[3],93%
same,Population Pyknosed Nuclei (%),[3],11%
same,Population Tubulin-Different-Phenotype (%),[3],31%
same,Total Cell Count,[3],161
same,Population Apoptotic (%),[4],18%
same,Population Fragmented Nuclei (%),[4],20%
same,Population Healthy Nuclei (%),[4],68%
same,Population Hoechst High Intensity Objects (%),[4],19%
same,Population Membrane Permeable-Phenotype (%),[4],13%
same,Population Mitochondria Different-Phenotype (%),[4],32%
same,Population Mitotic Cells (%),[4],81%
same,Population Normal (%),[4],80%
same,Population Pyknosed Nuclei (%),[4],10%
same,Population Tubulin-Different-Phenotype (%),[4],38%
same,Total Cell Count,[4],131
same,Population Apoptotic (%),[5],63% and 75% and 77%
same,Population Healthy Nuclei (%),[5],26% and 28% and 72%
same,Population Membrane Permeable-Phenotype (%),[5],36% and 32% and 15%
same,Population Mitochondria Different-Phenotype (%),[5],58% and 57% and 35%
same,Population Mitotic Cells (%),[5],36% and 24% and 22%
same,Population Normal (%),[5],43% and 46% and 91%
same,Population Pyknosed Nuclei (%),[5],15% and 18%
same,Population Tubulin-Different-Phenotype (%),[5],38% and 42% and 40%
same,Population Apoptotic (%),[6],54% and 62% and 80%
same,Population Fragmented Nuclei (%),[6],63% and 22%
same,Population Hoechst High Intensity Objects (%),[6],59% and 27%
same,Population Mitochondria Different-Phenotype (%),[6],54% and 50% and 33%
same,Population Mitotic Cells (%),[6],45% and 37% and 20%
same,Population Normal (%),[6],40% and 72%
same,Population Pyknosed Nuclei (%),[6],21% and 11%
same,Population Apoptotic (%),[7],80%
same,Population Fragmented Nuclei (%),[7],21%
same,Population Healthy Nuclei (%),[7],65%
same,Population Hoechst High Intensity Objects (%),[7],5%
same,Population Membrane Permeable-Phenotype (%),[7],14%
same,Population Mitochondria Different-Phenotype (%),[7],41%
same,Population Mitotic Cells (%),[7],20%
same,Population Normal (%),[7],94%
same,Population Pyknosed Nuclei (%),[7],13%
same,Population Tubulin-Different-Phenotype (%),[7],37%
same,Total Cell Count,[7],157
same,Population Apoptotic (%),[8],90%
same,Population Fragmented Nuclei (%),[8],25%
same,Population Healthy Nuclei (%),[8],64%
same,Population Hoechst High Intensity Objects (%),[8],10%
same,Population Membrane Permeable-Phenotype (%),[8],17%
same,Population Mitochondria Different-Phenotype (%),[8],35%
same,Population Mitotic Cells (%),[8],9%
same,Population Normal (%),[8],89%
same,Population Pyknosed Nuclei (%),[8],11%
same,Population Tubulin-Different-Phenotype (%),[8],42%
same,Total Cell Count,[8],112
